Compound activity (PubChem)
Hits are enriched below; roughly 1.8% of the tested compounds scored in any of these assays.
M4 PAM = CHRM4 positive allosteric modulation. P08173. CHO-K1 hM4/Gqi5, Fluo-8 calcium fluorescence, ACh EC20; 0% = ACh EC20, 100% = maximal ACh. activation, % at 3 µM. 360,000 tested, 0.4% active;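 active = activation above its plate's cutoff, the mean activation of sample wells plus 3 SD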
M4 ag = CHRM4 agonism in calcium assay | 360,000 tested, 0.14% active | activation, % at 3 µM | CHO-K1 hM4/Gqi5, Fluo-8 calcium fluorescence; vehicle 0%, full acetylcholine response 100%;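 active = activation above the run mean over all test wells plus 3 SD, cut at about 32% in these data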;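 note: peak over basal fluorescence ratio per well then scaled between controls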
CHRM5 antagonist = CHRM5 antagonism in calcium assay; 360,000 tested, 0.59% active; P08912; CHO-hM5 cells, Fluo-8 calcium fluorescence, ACh EC80; inhibition, % at 3 µM;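 active = inhibition above a per-plate cutoff, the mean of that plate's test compounds plus 3 SD, cut at about 27% in these data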
Target sequence (P08912 whole entry, looked up): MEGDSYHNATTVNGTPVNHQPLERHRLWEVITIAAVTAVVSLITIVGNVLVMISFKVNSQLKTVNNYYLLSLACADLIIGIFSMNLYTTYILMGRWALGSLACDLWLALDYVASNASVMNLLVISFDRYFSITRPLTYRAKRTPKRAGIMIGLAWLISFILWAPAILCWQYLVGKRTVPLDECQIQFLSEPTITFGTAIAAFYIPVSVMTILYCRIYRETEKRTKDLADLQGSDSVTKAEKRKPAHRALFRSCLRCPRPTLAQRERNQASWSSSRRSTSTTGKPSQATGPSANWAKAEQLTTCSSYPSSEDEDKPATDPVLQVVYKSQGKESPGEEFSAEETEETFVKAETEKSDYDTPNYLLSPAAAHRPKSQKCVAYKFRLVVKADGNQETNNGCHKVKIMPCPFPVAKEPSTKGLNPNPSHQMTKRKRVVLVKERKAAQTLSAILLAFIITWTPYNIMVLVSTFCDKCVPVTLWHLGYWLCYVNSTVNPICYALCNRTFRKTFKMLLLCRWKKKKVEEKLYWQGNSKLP
CHRM5 PAM = CHRM5 positive allosteric modulation | CHO-K1 hM5, Fluo-8 calcium, ACh EC20 PAM; 0% = ACh EC20, 100% = ACh EC100 | AID 624038 | P08912 | 360,000 tested, 0.3% active | activation, % at 3 µM;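 active = activation above the run cutoff, the mean activation of all test compounds plus 3 SD, cut at about 18% in these data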
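System: CHO-K1 hM5 cells. Reagent: acetylcholine, EC20 level. Compound dosing: single dose, 3 µM nominal final test concentration. Timing: Post-acetylcholine fluorescence recording 140 s. Detection: Fluo-8 calcium fluorescence. Read-out: % activation, ACh-normalized. Benchmarks: ACh EC20 and EC100 wells. Repeats: singlicate, one well per test compound.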
CHRM4 antagonist = CHRM4 antagonism in calcium assay; P08173; CHO-hM4 cells, ACh EC80, Fluo-8 calcium fluorescence; inhibition, % at 3 µM; 360,000 tested, 0.73% active;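 active = inhibition above its plate's cutoff, the mean inhibition of sample wells plus 3 SD, cut at about 27% in these data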
M5 ag = CHRM5 agonism in calcium assay. P08912. 360,000 tested, 0.19% active. CHO-K1 hM5 cells, Fluo-8 calcium fluorescence; 0% DMSO wells, 100% maximal acetylcholine response. activation, % at 3 µM;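 active = activation above the run's mean over test compounds plus 3 SD, cut at about 23% in these data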;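 note: signal is peak over basal fluorescence ratio across the kinetic read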
A number is an active result; ! = repeats disagree.

What do the screens show for `Clc1ccc(-c2nc3ccc(Cl)cn3c2CN2CCCCC2)cc1`?
M4 PAM: inactive; M4 ag: inactive; CHRM5 antagonist: inactive; CHRM5 PAM: inactive; CHRM4 antagonist: inactive; M5 ag: inactive

Results for CN(Cc1cccc(-c2ccncc2)c1)C(=O)Oc1ccccc1Cl ?
M4 PAM: inactive; M4 ag: inactive; CHRM5 antagonist: inactive; CHRM5 PAM: inactive; CHRM4 antagonist: inactive; M5 ag: inactive

Results for CN(Cc1cccc(-c2ccncc2)c1)C(=O)Oc1ccccc1Cc1ccccc1 ?
M4 PAM: inactive; M4 ag: inactive; CHRM5 antagonist: 43; CHRM5 PAM: inactive; CHRM4 antagonist: 37; M5 ag: inactive

What do the screens show for `CCc1ccc(N2C(=O)NC(=O)/C(=C\c3cc(C)n(-c4cc(C(=O)O)cc(C(=O)O)c4)c3C)C2=O)cc1`?
M4 PAM: 18; M4 ag: inactive; CHRM5 antagonist: inactive; CHRM5 PAM: inactive; CHRM4 antagonist: inactive; M5 ag: inactive

Results for CC(C)N(CCC(C(N)=O)(c1ccccc1)c1ccccn1)C(C)C (centres undefined) ?
M4 PAM: inactive; M4 ag: inactive; CHRM5 antagonist: 39!; CHRM5 PAM: inactive; CHRM4 antagonist: inactive; M5 ag: inactive

How did Nc1ccccc1C(=O)OCC(=O)c1ccc2c(c1)OCCO2 do in these assays?
M4 PAM: inactive; M4 ag: inactive; CHRM5 antagonist: inactive; CHRM5 PAM: inactive; CHRM4 antagonist: inactive; M5 ag: inactive

Results for O=C1CCCN1CC#CCN1CCCC1 ?
M4 PAM: inactive; M4 ag: 84; CHRM5 antagonist: 95; CHRM5 PAM: inactive; CHRM4 antagonist: 81; M5 ag: 103

How did CN1CCN(CCOC2c3ccccc3CSc3ccc(Cl)cc32)CC1 (centres undefined) do in these assays?
M4 PAM: inactive; M4 ag: inactive; CHRM5 antagonist: 54; CHRM5 PAM: inactive; CHRM4 antagonist: 83; M5 ag: inactive

What do the screens show for `CC(C)(C)c1nc(NCc2ccc3c(c2)OCO3)c2nnn(Cc3ccccc3Cl)c2n1`?
M4 PAM: 28; M4 ag: inactive; CHRM5 antagonist: inactive; CHRM5 PAM: inactive; CHRM4 antagonist: inactive; M5 ag: inactive

How did Cc1c(CCC(=O)N2C[C@H]3C[C@@H](C2)c2cccc(=O)n2C3)c(=O)oc2c(C)c(O)ccc12 do in these assays?
M4 PAM: inactive; M4 ag: inactive; CHRM5 antagonist: inactive; CHRM5 PAM: inactive; CHRM4 antagonist: inactive; M5 ag: inactive

Results for C(#CCN1CCCCC1)CN1CCCCC1 ?
M4 PAM: inactive; M4 ag: inactive; CHRM5 antagonist: inactive; CHRM5 PAM: inactive; CHRM4 antagonist: inactive; M5 ag: inactive

Results for Clc1ccc2c(c1)C(OC1CN3CCC1CC3)c1ccccc1CS2 (centres undefined) ?
M4 PAM: inactive; M4 ag: inactive; CHRM5 antagonist: 99; CHRM5 PAM: inactive; CHRM4 antagonist: 99; M5 ag: inactive

Results for O=C(COc1ccc(Cl)cc1)N(c1ccccc1Cl)C1CN2CCC1CC2 (centres undefined) ?
M4 PAM: inactive; M4 ag: inactive; CHRM5 antagonist: inactive; CHRM5 PAM: inactive; CHRM4 antagonist: inactive; M5 ag: inactive

What do the screens show for `CC[C@@H](CO)C1CC2NC3CC4(c5ccccc5N(C)[C@@H]24)C(O)C31` (some centres undefined)?
M4 PAM: inactive; M4 ag: inactive; CHRM5 antagonist: inactive; CHRM5 PAM: inactive; CHRM4 antagonist: inactive; M5 ag: inactive

Results for CC(C)NC(=O)Cn1cc(C(=O)c2ccccc2F)c2ccccc21 ?
M4 PAM: 27; M4 ag: inactive; CHRM5 antagonist: inactive; CHRM5 PAM: inactive; CHRM4 antagonist: inactive; M5 ag: inactive

What do the screens show for `COC(=O)C1=C(c2cc3ccccc3o2)C[C@@H]2CC[C@H]1N2C(=O)NC(C)C`?
M4 PAM: inactive; M4 ag: inactive; CHRM5 antagonist: inactive; CHRM5 PAM: inactive; CHRM4 antagonist: inactive; M5 ag: inactive

Results for CCCNC(=O)c1c(N)n(Cc2ccc3c(c2)OCO3)c2nc3ccccc3nc12 ?
M4 PAM: inactive; M4 ag: inactive; CHRM5 antagonist: inactive; CHRM5 PAM: inactive; CHRM4 antagonist: inactive; M5 ag: inactive
